# Compound activity (PubChem)
# Most compounds without a hit are left out; they make up all but 1.3% or so of the library.
# TbHK1 inh: Trypanosoma brucei hexokinase 1 inhibitors, primary screen, biochemical, G6PDH-coupled NADH absorbance, MLSCN library | recombinant TbHK1, G6PDH-coupled NADH A340 | inhibition, % at 10 µM | hit rate 0.11% among 220,000;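 active = inhibition of 50% or more in the single-dose primary screen; inactive = inhibition below 50%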
# PfG6PD inh: PfG6PD enzyme inhibitors, primary screen, biochemical, fluorescence intensity, uHTS | AID 504690, 2011 | hit rate 0.78% among 350,000 | inhibition, % at 20 µM | PfGluPho enzyme, NADPH resazurin-diaphorase fluorescence;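 active = inhibition reaching at least a set limit at 20 µM in the primary screen, cut at about 59% in these data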;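 note: 0% = DMSO wells with substrate and 100% = DMSO wells lacking glucose-6-phosphate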
# Diaph act CS: compounds boosting diaphorase resazurin reduction – biochemical, uHTS, resorufin fluorescence, counter-screen for diaphorase-coupled primary assays, primary screen. Diaphorase/resazurin coupled assay, 16 min; hits give high values; 1 = vehicle wells, 0 = NADH-free wells. activation factor at 20 µM. hit rate 0.005% among 190,000;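 active = diaphorase activity raised at least twofold by the compound at 20 µM; inactive = activation factor below 2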
#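 Assay system: bacterial diaphorase enzyme (C. kluyveri) / Input: enzyme 0.07 U/mL final / Medium: 50 mM HEPES pH 7.4 with 4.542 mM MgCl2, 0.005% Tween 20 / Doses: single compound dose of 20 µM, 1% DMSO final / Incubation: 16 min enzyme reaction, ambient temperature / Signal: fluorescence, excitation 544 nm and emission 590 nm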
# G6PDH counter: L. mesenteroides G6PDH inhibitors, counter-screen for G6PDH-coupled screening assays, biochemical, Leuconostoc mesenteroides enzyme | hit rate 0.12% among 200,000 | inhibition, % at 5 µM | AID 1020, 2008 | Purified L. mesenteroides G6PDH, diaphorase/resazurin coupled fluorescence, 45 min; in the data active = inhibition above about 50%
# Diaphorase inh: diaphorase inhibitors and chemical oxidizers, primary screen, counter-screen for diaphorase-coupled primary assays, biochemical, uHTS, resorufin fluorescence. AID 1217, 2008. hit rate 0.69% among 190,000. diaphorase resazurin-to-resorufin fluorescence, NADH, 16 min; bacterial (C. kluyveri) enzyme, not human. inhibition, % at 20 µM;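 active = primary screen inhibition at 20 µM above a set limit, cut at about 50% in these data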;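 note: plate controls were DMSO with full reaction for no effect and wells lacking NADH for full effect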
#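 Assay system: diaphorase enzyme from Clostridium kluyveri. Quantity: enzyme working solution with 0.14 U/mL diaphorase. Schedule: reaction incubation of 16 min at room temperature. Technique: resorufin fluorescence, excitation 544 nm, emission 590 nm. Controls: No-NADH positive control and DMSO neutral control.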
# HKDC1 inhibitor: HKDC1 hexokinase inhibitors, primary screen, biochemical, fluorescence, uHTS. inhibition, % at 20 µM. AID 493160, 2011. hit rate 0.16% among 340,000. Q2TB90. recombinant HKDC1, G6PDH/diaphorase resazurin coupled fluorescence;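 active = inhibition above about 35% when tested at 20 µM, limit read from the data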;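 note: plate controls were DMSO wells with enzyme for no effect and DMSO wells lacking enzyme for full effect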
# Target sequence (Q2TB90 whole entry, looked up): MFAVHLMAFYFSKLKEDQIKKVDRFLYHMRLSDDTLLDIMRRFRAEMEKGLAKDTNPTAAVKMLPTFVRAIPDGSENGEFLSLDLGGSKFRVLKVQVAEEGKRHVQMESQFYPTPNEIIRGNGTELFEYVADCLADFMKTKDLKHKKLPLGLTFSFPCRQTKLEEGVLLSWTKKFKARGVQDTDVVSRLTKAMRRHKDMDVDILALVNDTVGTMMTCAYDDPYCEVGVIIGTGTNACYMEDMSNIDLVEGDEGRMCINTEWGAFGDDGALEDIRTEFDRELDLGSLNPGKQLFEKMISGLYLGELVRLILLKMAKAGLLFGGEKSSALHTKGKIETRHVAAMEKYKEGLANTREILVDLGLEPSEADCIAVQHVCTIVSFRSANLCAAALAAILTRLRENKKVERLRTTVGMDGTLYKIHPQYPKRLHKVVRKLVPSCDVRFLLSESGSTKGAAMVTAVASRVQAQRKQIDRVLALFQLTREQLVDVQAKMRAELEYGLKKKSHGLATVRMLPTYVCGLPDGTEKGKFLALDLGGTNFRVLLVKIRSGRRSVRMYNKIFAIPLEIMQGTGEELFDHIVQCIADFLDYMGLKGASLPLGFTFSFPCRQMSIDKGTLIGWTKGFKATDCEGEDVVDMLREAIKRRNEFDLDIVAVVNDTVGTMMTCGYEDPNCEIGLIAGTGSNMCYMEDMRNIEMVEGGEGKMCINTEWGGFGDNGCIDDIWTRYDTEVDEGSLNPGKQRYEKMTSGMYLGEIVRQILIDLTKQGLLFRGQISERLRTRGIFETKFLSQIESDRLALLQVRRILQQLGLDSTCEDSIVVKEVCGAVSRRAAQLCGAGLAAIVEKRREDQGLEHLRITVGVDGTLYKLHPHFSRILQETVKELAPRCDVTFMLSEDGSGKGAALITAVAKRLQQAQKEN
#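 test system = in-house recombinant HK5 (HKDC1) enzyme | amount = HKDC1 at 5 µg/mL | control set = DMSO-enzyme wells negative, buffer-substituted wells positive | compound = one dose of 20 µM, 1% DMSO | schedule = reaction time 90 min, room temperature, protected from light | technique = resorufin fluorescence at 613 nm | reagent = glucose with 1 mM ATP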
# PfGluPho conf: PfG6PD inhibitors, hit retest, confirmation, biochemical, fluorescence intensity, single concentration. shares compounds with PfG6PD inh. recombinant PfGluPho, NADPH-diaphorase-resazurin fluorescence. inhibition, % at 20 µM. hit rate 34% among 2,400;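 active = inhibition of at least 50% at 20 µM in any single replicate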;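 note: 0% = DMSO with substrate and 100% = DMSO lacking glucose-6-phosphate substrate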
# Diaphorase 10uM: diaphorase inhibitors and chemical oxidizers, confirmation, counter-screen for P. falciparum G6PD inhibitor project, biochemical, fluorescence intensity, 10 µM NADPH | shares compounds with PfG6PD inh | diaphorase-coupled resazurin reduction, NADPH 10 uM | inhibition, % at 20 µM | hit rate 39% among 820;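 active = average inhibition reaching 50% or more with the compound at 20 µM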;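 note: resorufin red fluorescence formed as diaphorase reduces resazurin using NADPH; 0% = DMSO with enzyme and 100% = DMSO without enzyme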
# Diaph ctr 30uM: diaphorase inhibitors and chemical oxidizers, confirmation, counter-screen for P. falciparum G6PD inhibitor project, biochemical, fluorescence intensity, 30 µM NADPH; hit rate 29% among 820; AID 504863, 2011; inhibition, % at 20 µM; Diaphorase/resazurin coupled assay, resorufin fluorescence; shares compounds with PfG6PD inh;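 active = inhibition averaging 50% or more, tested at 20 µM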;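 note: 0% = DMSO with enzyme and 100% = DMSO wells lacking diaphorase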
# Numbers without * were called inactive; · = not tested or not shown.
SMILES,TbHK1 inh,PfG6PD inh,Diaph act CS,G6PDH counter,Diaphorase inh,HKDC1 inhibitor,PfGluPho conf,others
O=C(O)c1ccc(-n2c(-c3cc(-c4ccco4)[nH]n3)n[nH]c2=S)cc1,-0.2,59.1*,0.6,4.1,37.8,-1.7,55.8*,Diaphorase 10uM=-3.5;Diaph ctr 30uM=-0.6
CC(=O)Oc1cc2c3c(c1)/C(=C1/SC(=S)NC1=O)C(=O)N3C(C)(C)C=C2C,-1.8,79.8*,·,·,·,6.4,41.3,
O=C(O)c1ccc(-c2ccc(/C=N/Nc3ccc([N+](=O)[O-])cc3)o2)cc1,-18.6,71.3*,·,·,·,2.6,36.2,
COc1cc(NCCCCCCN)c2ncccc2c1OC,·,89.5*,·,·,·,19.7,45.6,
Cc1cc(/C=C2\NC(=O)N(Cc3ccc(Cl)cc3)C2=O)c(C)n1C,-12.3,7.1,1,-1.8,0.0,-2.2,·,
C=CCN([C@@H](CC(C)C)C(=O)OC)S(=O)(=O)N(CC=C)[C@@H](CC(C)C)C(=O)OC,·,21.3,·,·,·,-0.7,·,
CCn1c(/C=C/c2cc[n+](C)cc2)nc2ccccc21,·,-4.1,·,·,·,-5.2,·,
CC(=O)N1CCOc2ccc(S(=O)(=O)NCC3CCC(C(=O)Nc4ccc(C)cn4)CC3)cc21 (stereo not given),·,-0.2,·,·,·,-6.5,·,
N#CC1=C2SCC(O)(c3ccccc3)N2C(=O)CC1c1ccccc1 (stereo not given),-25.1,7.8,0.7,14.1,27.5,7.8,·,
Cc1ccccc1OCC(=O)N/N=C/c1cccc(Oc2ccc([N+](=O)[O-])cc2[N+](=O)[O-])c1,-3.9,126.6*,0.6,-41.4,38.3,10.9,93.2*,Diaphorase 10uM=86.6*;Diaph ctr 30uM=71.1*
O=C(NNc1ccc([N+](=O)[O-])cc1)Nc1ccccc1,·,74.1*,·,·,·,-2.0,0.0,
O=C1[C@@H]2CSCN2C(=O)CN1Cc1c(F)cccc1Cl,·,-3.0,·,·,·,0.1,·,
O=C(N/N=C/c1cccc([N+](=O)[O-])c1)C(=O)N1CCCCCC1,·,80.1*,·,·,·,-1.2,57.6*,Diaphorase 10uM=60.1*;Diaph ctr 30uM=47.3
Cc1ccc(S(=O)(=O)N(C)/C(=N/S(=O)(=O)c2ccccc2)c2ccccc2)cc1,-8.3,82.3*,0.9,-12.4,9.8,-10.7,45.9,
COc1ccc(/C=N/NC(=O)c2cc(C)n(-c3ccccc3)c2C)cc1OC,-22.7,-11.9,0.8,-12.7,19.0,7.5,·,
O=C(C=Cc1ccccc1)Nc1ccccc1,·,27.4,·,·,·,1.3,·,
NNC(=O)Cn1c(-c2nonc2N)nc2ccccc21,-6.3,-6.8,0.9,3.1,12.1,-1.3,·,
Cc1nnc(-n2ncc(C#N)c2N)c2nn(-c3ccccc3F)c(C)c12,-1.3,·,·,·,·,·,·,
CC1(C)CC2(CC(c3ccc(F)cc3)c3ccc(O)cc3O2)NC(=S)N1 (stereo not given),-10.4,9.4,·,·,·,-4.2,·,
CC(NC(=O)CN1C(=O)NC2(CCc3ccccc32)C1=O)c1ccccc1 (stereo not given),·,-1.0,·,·,·,-4.3,·,
CCOc1ncccc1C(=O)Nc1ccc(C)c(S(=O)(=O)N2CCCCCC2)c1,·,13.9,·,·,·,2.0,·,
O=C(Nc1cc(C(F)(F)F)ccc1N1CCOCC1)C1Cc2ccccc2CN1C(=O)c1ccco1 (stereo not given),-9.5,81.2*,0.7,1.5,31.4,3.8,22.6,
O=c1[nH]c(/C=C/c2ccccc2Cl)c([N+](=O)[O-])c(=O)[nH]1,·,1.6,·,·,·,13.7,·,
COc1cc2c(cc1OC)C(c1ccc(Br)cc1)N(C(=O)c1ccccc1C(=O)O)CC2 (stereo not given),·,-23.7,·,·,·,0.3,·,
O=C(NCCO)c1ccc2nc(-c3ccco3)c(-c3ccco3)nc2c1,8.2,72.1*,0.5,28.8,52.2*,16.6,18.5,
SMILES,TbHK1 inh,PfG6PD inh,Diaph act CS,G6PDH counter,Diaphorase inh,HKDC1 inhibitor,PfGluPho conf,others
Cc1ccc(-c2csc(NC(=O)/C=C/c3ccco3)c2C(=O)O)cc1,-1.4,92.5*,1,5.5,2.5,5.0,57.5*,Diaphorase 10uM=57.9*;Diaph ctr 30uM=59.2*
NC(=O)c1ccc(N2CCN(c3ccc(O)cc3)CC2)c([N+](=O)[O-])c1,-4.1,66.0*,0.6,15.0,42.1,-0.1,22.5,
COC(=O)c1sc2nc(-c3ccco3)ccc2c1N,-22.2,75.6*,0.7,0.1,34.8,5.9,-4.1,
COc1cccc2nc3cc(C)c(C)cc3nc12,-6.6,95.6*,·,·,·,26.6,57.0*,Diaphorase 10uM=46.1;Diaph ctr 30uM=43.0
O=C(/C=C/c1ccccc1)Nc1cccc(S(=O)(=O)Nc2ccccc2F)c1,25.7,71.2*,0.7,-2.2,27.9,-39.7,45.6,
Cc1nnc(N/N=C/c2ccccc2O)n1N,-8.9,32.1,0.8,33.7,23.0,-14.5,·,
Cc1csc(NC(=O)c2ccc(Cl)nc2)n1,·,-6.8,·,·,·,0.5,·,
Nc1ccc(S(N)(=O)=O)cc1N,6.2,60.4*,·,·,·,7.6,4.2,
C[C@H]1CCC(=O)N([C@H](CN=[N+]=[N-])Cc2ccccc2)CC1,·,-0.9,·,·,·,-3.8,·,
Clc1nssc1=Nc1nncs1,·,100.5*,·,·,·,-7.7,81.7*,Diaphorase 10uM=1.0;Diaph ctr 30uM=-15.8
CCCCOc1ccc(Cc2n[nH]c(=S)n2N)cc1,35.2,61.3*,0.9,25.8,6.9,0.2,50.4*,Diaphorase 10uM=-20.3;Diaph ctr 30uM=-17.1
Cc1ccc(NNS(=O)(=O)c2ccc(C)cc2)cc1,1.7,98.9*,0.8,8.9,19.6,-4.2,54.3*,Diaphorase 10uM=30.1;Diaph ctr 30uM=-6.4
CC1(c2ccc3c(c2)OCCCO3)NC(=O)N(CC(=O)NCCc2ccccc2)C1=O (stereo not given),·,8.7,·,·,·,-8.9,·,
O=C(Nc1nccs1)C1CCN(S(=O)(=O)c2ccccc2)CC1,·,-8.6,·,·,·,1.2,·,
CCOC(=O)c1nn(-c2ccccc2C)c(=O)c2c(N)scc12,0.7,47.1,0.8,34.7,22.3,12.6,·,
Cc1ccc(-n2c(N)c(C(=O)NCc3ccco3)sc2=S)cc1,-21.8,58.6,0.8,2.9,16.0,0.3,·,
CN(C)/N=C/c1c(O)ccc2ccccc12,-15.3,8.3,0.7,13.1,29.2,14.6,·,
